Screening results deposited in PubChem by The Scripps Research Institute Molecular Screening Center.
HTRA1 inhibitor: HTRA1 (human) protease inhibition | Q92743 | recombinant HTRA1, FP-rhodamine activity-based probe, fluorescence polarization | inhibition, % at 5.96 µM | hit rate 0.5% among 340,000 | AID 504803; in the data active means inhibition above about 36%;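 further: 0% = enzyme with DMSO and 100% = wells lacking enzyme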
PRMT1 FP inh: inhibitors of human PRMT1 | hit rate 1.3% among 370,000 | inhibition, % at 2.79 µM | AID 652257 | recombinant PRMT1, activity-based probe fluorescence polarization | Q99873;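 active means inhibition above about 21% made by adding two undisclosed values, limit read from the data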
Target sequence (Q99873 whole entry, looked up): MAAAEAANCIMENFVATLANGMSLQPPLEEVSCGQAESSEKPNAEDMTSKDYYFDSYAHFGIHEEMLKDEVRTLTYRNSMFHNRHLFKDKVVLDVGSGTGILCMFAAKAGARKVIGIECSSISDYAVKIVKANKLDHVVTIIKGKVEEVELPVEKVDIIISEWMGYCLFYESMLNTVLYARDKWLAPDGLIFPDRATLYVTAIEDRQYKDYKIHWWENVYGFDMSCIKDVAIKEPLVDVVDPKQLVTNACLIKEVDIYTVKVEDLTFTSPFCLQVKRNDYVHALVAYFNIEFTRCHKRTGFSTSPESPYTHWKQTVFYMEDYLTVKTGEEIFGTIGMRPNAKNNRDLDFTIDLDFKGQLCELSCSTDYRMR
mABHD4 FP: inhibitors of mouse ABHD4. purified mABHD4, FP-Rh probe fluorescence polarization. inhibition, % at 8.92 µM. hit rate 0.54% among 370,000;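 active means inhibition exceeding the mean over every tested compound plus 3 SD, cut at about 30% in these data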;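 further: 0% = plate median of compound wells and 100% = S159A mutant with DMSO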
Target sequence (Q8VD66 whole entry, looked up): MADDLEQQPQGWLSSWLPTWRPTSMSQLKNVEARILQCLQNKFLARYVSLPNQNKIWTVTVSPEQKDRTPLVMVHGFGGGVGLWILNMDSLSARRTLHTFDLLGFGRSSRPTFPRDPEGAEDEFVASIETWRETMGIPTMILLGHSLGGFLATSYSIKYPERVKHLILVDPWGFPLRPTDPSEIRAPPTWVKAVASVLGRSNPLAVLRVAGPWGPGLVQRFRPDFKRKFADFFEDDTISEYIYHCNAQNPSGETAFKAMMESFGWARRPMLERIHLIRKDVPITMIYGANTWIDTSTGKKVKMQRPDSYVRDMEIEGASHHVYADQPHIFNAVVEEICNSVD
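Test system: mABHD4 protein; Read-out basis: % inhibition; Incubation: 45 min + 60 min at 25 °C; Repeats: single replicate; Technique: fluorescence polarization with parallel and perpendicular emission, 525/598 nm; Compound: 8.92 µM, single dose; Benchmarks: full inhibition S159A mutant plus DMSO, zero as sample-well median.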
rCAG binder-1: r(CAG) repeat RNA binding; TO-PRO-1 dye displacement fluorescence; inhibition, % at 3 µM; hit rate 1.3% among 370,000;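 active means inhibition above the plate cutoff, the mean of all test compounds on that plate plus 3 SD, cut at about 35% in these data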;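 further: 0% = DMSO alone and 100% = 100 µM mitoxantrone as full dye displacement; higher means more dye released from RNA so lower well fluorescence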
SIAE inh: blocks human sialic acid acetylesterase. inhibition, % at 9.66 µM. hit rate 0.69% among 370,000. SIAE FP-Rh probe binding, fluorescence polarization;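 active means inhibition above a cutoff: mean of compounds within the control limits plus 3 SD of those, cut at about 17% in these data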;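 further: 0% = plate median of compound wells and 100% = probe without SIAE protein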
rCAG binder conf: r(CAG) RNA repeat binding, confirmation; hit rate 70% among 4,300; shares compounds with rCAG binder-1; inhibition, % at 3 µM; TO-PRO-1 dye displacement fluorescence; AID 652065;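 active means inhibition above a per-plate cutoff, the mean inhibition of sample wells plus 3 SD, cut at about 35% in these data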;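 further: loss of TO-PRO-1 fluorescence as compound displaces dye from 1x1 AA loop RNA; 0% = DMSO only wells and 100% = 100 µM mitoxantrone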
DNA CAG counter: DNA CAG dye complex inhibition counter-screen. shares compounds with rCAG binder-1. d(CAG) DNA oligo TO-PRO-1 dye displacement, fluorescence. inhibition, % at 3 µM. hit rate 94% among 4,300. AID 652068;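 active means inhibition above its plate's cutoff, the mean test-well inhibition plus 3 SD, cut at about 4.8% in these data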;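 further: 0% = DNA dye mix with DMSO and 100% = 100 µM mitoxantrone; hits displace the dye from DNA and so lower well fluorescence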
DNA CAG DR: counter-screen for rCAG binders: inhibitors of DNA CAG TO-PRO-1 complex; shares compounds with rCAG binder-1; DNA CAG/GTC duplex TO-PRO-1 dye displacement fluorescence; IC50, µM; hit rate 20% among 250; AID 686960; in the data active means IC50 below about 10 µM
dCAG DNA bind: inhibits DNA CAG/GTC TO-PRO-1 complex, rCAG binder counter-screen. shares compounds with rCAG binder-1. AID 720649. IC50, µM. d(CAG) DNA duplex TO-PRO-1 dye displacement, fluorescence. hit rate 80% among 30
rCAG binder-2: molecules binding r(CAG) RNA repeats, late stage dose response; shares compounds with rCAG binder-1; r(CAG) RNA TO-PRO-1 dye displacement, fluorescence; IC50, µM; hit rate 100% among 30; AID 720651
Numbers without * were called inactive; i = inactive; . = no result given. Compounds with a hit are over-represented: about 3.3% of the library has one in this group of screens. Unless noted, how the calls were made is not given here.

SMILES | HTRA1 inhibitor | PRMT1 FP inh | mABHD4 FP | rCAG binder-1 | SIAE inh | rCAG binder conf | DNA CAG counter | others
S=c1[nH]nc(-c2cc(-c3ccccc3)n[nH]2)n1/N=C/c1ccc(Cl)c(Cl)c1 | 4 | -3 | -2 | 8 | 7 | . | .
COCC(=O)Nc1ccc(C)c(Cl)c1 | 2 | -3 | 6 | 0 | 11 | . | .
Cc1ccccc1-c1cc2nc(-c3ccc([N+](=O)[O-])cc3)cc(=O)n2[nH]1 | -1 | 0 | 4 | 4 | 3 | . | .
COc1ccc(/C=C2/SC(=O)N(NS(=O)(=O)c3ccccc3)C2=S)cc1OC | -10 | 4 | -7 | 69* | -8 | 58* | 23*
O=C(COc1cccc2ccccc12)Nc1ccc(Cl)cc1C(=O)O | -82 | 4 | -73 | 68* | -30 | 66* | 19*
N=C1/C(=C/c2cccs2)C(=O)N=C2SN=C(SCc3ccccc3)N12 | -50 | -1 | -52 | 75* | -35 | 82* | 50*
O=C(COc1ccccc1/C=C1\SC(=O)NC1=O)Nc1ccc(F)cc1 | -19 | -1 | -29 | 52* | -16 | 45* | 16*
COc1cc(/C=C2\C(=N)N3N=C(S(C)(=O)=O)SC3=NC2=O)cc(OC)c1OCCOc1ccccc1C | -21 | 0 | 2 | 55* | -23 | 92* | 81*
COc1ccc(NC(=O)C[C@H]2C(=O)N(C3CCCCC3)C[C@@H]2C)cc1 | 6 | -2 | 2 | 1 | 4 | . | .
O=C(COc1ccc2c(c1)oc(=O)c1ccccc12)NC(Cc1ccc(Cl)cc1)C(=O)O (stereo unspecified) | -9 | 1 | -9 | 56* | -11 | 56* | 19*
CS(=O)(=O)c1nsc2nc(=O)c(/C=C3\C=Nc4ccccc43)c(N)n12 | -6 | 2 | -23 | 44* | -26 | 70* | 31* | DNA CAG DR=8.2*
Cc1ccc2nc(-c3ccc(NC(=O)CSc4nccc(=O)[nH]4)cc3)sc2c1 | -48 | 1 | 0 | 40* | -31 | 71* | 33* | DNA CAG DR=>30
O=C(Cc1cccs1)NCCc1csc(-c2ccccc2)n1 | -3 | -1 | -6 | 9 | -1 | . | .
Cc1cccc(C)c1-n1cccc1/C=C1\SC(=S)N(c2cccc(C(=O)O)c2)C1=O | -145 | 2 | -20 | 84* | -24 | 78* | 41*
CC(C)C[C@H](NC(=O)c1nccs1)C(=O)N1CCC[C@H]1C(=O)NCc1ccccc1 | . | 0 | 1 | 1 | 0 | . | .
Cc1c(OC(C)C(=O)O)ccc2c(-c3ccccc3)cc(=O)oc12 (stereo unspecified) | -1 | 1 | 2 | 0 | 1 | . | .
O=C(Nc1ccncc1)Nc1cccc(F)c1 | -7 | 2 | -4 | 2 | -3 | . | .
On1nnc2ccc3ccccc3c21 | -1 | -4 | 1 | 0 | 12 | . | .
CCCC(CCC)=NNc1ccc(S(=O)(=O)Nc2ccccc2OC)cc1[N+](=O)[O-] | -5 | 2 | 3 | 4 | -1 | . | .
CC(=O)N1CCc2cc(S(=O)(=O)CCC(=O)Nc3cc(C)cc(C)c3)ccc21 | -2 | -3 | 0 | 1 | 11 | . | .
CCOC(=O)[C@@]12CN(C(=O)OC(C)(C)C)CC=C1N(Cc1ccc(OC)cc1)C(=O)[C@H]2CC(=O)NCCCN1CCCC1=O | . | -2 | 8 | 3 | -1 | . | .
COc1ccccc1NC(=O)c1nc(S(=O)(=O)Cc2ccccc2)ncc1Cl | 2 | 7 | 1 | -3 | 7 | . | .
CC(C)CSC1=NSC2=NC(=O)/C(=C\c3cccs3)C(=N)N12 | -27 | 2 | -33 | 72* | -5 | 57* | 21* | DNA CAG DR=i;dCAG DNA bind=4.3*;rCAG binder-2=1.7*
CN(C)S(=O)(=O)c1cc(C(=O)O)c(NC2CCCCC2)cc1Cl | -7 | -1 | 13 | 45* | 6 | 31 | 6.2*
O=C(Cc1c(C(=O)O)[nH]c2ccc(Cl)cc12)Nc1ccc2c(c1)OCCO2 | -14 | -2 | -2 | 50* | 7 | 42* | 8.4*
SMILES | HTRA1 inhibitor | PRMT1 FP inh | mABHD4 FP | rCAG binder-1 | SIAE inh | rCAG binder conf | DNA CAG counter | others
O=C1NC(=S)N(C(=O)c2ccc(F)cc2)/C1=C/c1ccccc1 | -24 | -12 | 0 | 36* | -27 | 65* | 24*
COc1ccccc1/C=N/NC(=O)c1ccccc1NS(=O)(=O)c1ccc(C)cc1 | -11 | 2 | 1 | 39* | -2 | 45* | 14*
CCOC(=O)c1c(NC(=O)C2C3C=CC(C3)C2C(=O)O)sc2c1CCCC2 (stereo unspecified) | 2 | -3 | 4 | 37* | 9 | 50* | 11* | DNA CAG DR=>30
CC(C)(C)c1ccc(S(=O)(=O)NC(=O)C2(C)CCN2C(=O)CC2CCCCC2)cc1 (stereo unspecified) | . | 2 | 15 | 44* | 1 | 31 | 5.3*
Cc1cc(NC(=S)N(Cc2ccc(Br)cc2)Cc2ccc(C(=O)O)cc2)ccc1Cl | 19 | -6 | -29 | 75* | -10 | 82* | 48*
CCSc1nsc(NC(=O)Nc2cccc(OC)c2)n1 | -26 | 0 | -56 | 58* | -24 | 20 | 16*
CSc1nc2c(c(=O)[nH]c(=O)n2C)n1Cc1ccccc1Cl | 0 | -2 | 4 | 1 | -1 | . | .
O=C(CNS(=O)(=O)c1cccc2ccccc12)N1CCN(c2ncccn2)CC1 | . | -1 | -4 | 4 | 2 | . | .
Cc1ccc(NC(=O)CN2C(=O)S/C(=C\c3cc(C)n(-c4ccc(C(=O)O)cc4)c3C)C2=O)cc1 | -39 | 1 | -43 | 68* | -5 | 85* | 48*
CCOC(=O)c1csc(NC(=O)Nc2cccc(Cl)c2)n1 | -10 | -3 | -9 | 59* | -1 | 50* | 28*
O=C(CN1C(=O)CCC1=O)Nc1ccc(Cc2ccc(NC(=O)CN3C(=O)CCC3=O)cc2)cc1 | 3 | 5 | 1 | 6 | -2 | . | .
COc1cc(/C=C/C(=O)N2CCN(Cc3ccccc3)CC2)cc(OC)c1OC | -4 | -5 | -4 | -7 | 7 | . | .
CC(=O)c1ccc(CCCCCCCCCC(=O)O)s1 | 1 | 2 | 6 | 17 | 7 | . | .
COc1cc(/C=N/NC(=O)c2ccccc2NS(=O)(=O)c2cccs2)ccc1O | 4 | 0 | 11 | 43* | 9 | 32 | 9.4*
